For 38 variants, yeast fitness results are on record in the RNAGym collection of RNA variant scans (doi:10.1126/science.aae0568).

Fewer inactive variants are shown than the library holds. Where only a bound is given, the exact number is not on record here.

The chains are these.
B1: tRNA (parent)
chain: GUUCCGUUGGCGUAAUGGUAACGCGUCUCCCUCCUAAGGAGAAGACUGCGGGUUCGAGUCCCGUACGGAACG

The variants in this series derive from B1. In words: yeast fitness relative to wild type (ratio to wild type); higher = fitter; tRNA-Arg(CCU), competitive growth, 37 C, YPD. Put shortly: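 Start and end populations of a pooled competition were compared by 100-nucleotide paired-end sequencing of gene amplicons. The Saccharomyces cerevisiae strains carried tRNA-Arg(CCU) gene variants at the native genomic locus, synthesised with a 3% per-site mutation rate at 69 sites, and competed in YPD at 37°C for 24 hours in six parallel replicates. Darwinian fitness relative to wild type was based on the change in genotype frequencies. Genotypes required ≥ 100 starting reads, and estimates < 0.5 were set to 0.5.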
In the case of GUUCCGUUGGCGUAAUGGUAACGCAUCUCCCUCCUAAGGAGAAGAGUGCGGGAUCGAGUCCCGUCCGGAACG [G25A C46G U53A A65C], the yeast fitness is no more than 0.5.

In the case of GUUCGGUUGGCGUAAUGGUAACGCGUCUCCCUCCUAAGGAGAAGCCUGCGGGUUCGAGUCCCGUACGGAACG [C5G A45C], the yeast fitness was 0.85.

For GUUCCGCUGGCGUAAUGGUAACGCGUCUCCCUCCUAAGGAGAAGACUACGGGUUCGAGUCCCGUACGUACCG [U7C G48A G68U A70C], the yeast fitness was found to be 0.542.

For GUUCCGUUGGCGUAAUGGUAACGCGUCUCCCUCCAAAGGAGAAGACUGCGGGUUCGAGUCCCGUGUGGAACG [U35A A65G C66U], the yeast fitness turned out to be 0.675.

GUUCAGUUGCCGUAAUGGUAACGCGUCUCCCUCCUAAGGAGAGGACUGCGGGUUCGACUCCCGUAGGGAACG [C5A G10C A43G G58C C66G]: the yeast fitness is no more than 0.5.

Turning to GUUCUAUUGGCGUAAUGGUAACGCGUCUCCCUCCCUAAGAGAAGAAUGCGGGUCCGAGUCCCGUACGGAACG [C5U G6A U35C A36U G38A C46A U54C], the yeast fitness is no more than 0.5.

Consider GUUGCGUUGGCGUAAUGGUAACGCGUCUCCCUCCUAAGGAGAAGACUGUGGAUUCGAGUGCCGUACGGAACG [C4G C49U G52A C60G], for which the yeast fitness was no more than 0.5.

GUUCGGUUGGCGUAAUGGUUACGCGUCUCUCUCCUAAGGAGAAGACUGCGGGUUCGAGUCCUGUACGGAACG [C5G A20U C30U C62U]: the yeast fitness was no more than 0.5.

Consider GUUCCGUUAGCGUAAUGGUAACGCGUCUGCCUCCUAAGGAGAAGUGUACGGGUUCCAGUCCCGUACGGAACG [G9A C29G A45U C46G G48A G56C], for which the yeast fitness was no more than 0.5.

Take GUCCCGUUGGCGUAGUGGUAACACGUCUCCCUCCUAAGGAGAAGACUGCGGGUUCGAGUUCCGUACGCAACG [U3C A15G G23A C60U G68C]: the yeast fitness is no more than 0.5.

GUGCCGUUGGCGUAAUGGUAACGCGUCUCCCUCCUGAGGAGAGGACUGCGGGUUCGAGUCCCGUACGGAACG [U3G A36G A43G]: the yeast fitness was 0.735.

As for GUUCCGUUGGCGUAAUGGUAACGAGUCUCCCUCCUAAGGAGAAGACUGCGGCUUCGCGUCCCGUACGGAACG [C24A G52C A57C], the yeast fitness came to 0.561.

As to GUUCCGUUGGCGUAAUGGUAAAGCGUUUCCCUCCUAAGGAGAAGACUGCGGGUUCGUGUCCCGUACGGAACG [C22A C27U A57U], the yeast fitness was no more than 0.5.

Turning to GACCCGUUGGCGUAAUGGUAACGCGUCUCCCUCCUAAGGAGAAGACUGCGGGUUCGAGUCCCGUACGGAACG [U2A U3C], the yeast fitness stood at 0.931.

Consider GUUCCGAUGGCGUAAUGGUAACGCGUCUCCCCCCUAAGGAGAAGACUGCGGGUUCGAGUCCCGUGCGGAACG [U7A U32C A65G], for which the yeast fitness turned out to be 0.558.

GUUCCGAUGGCGUAAUGGUAACGCGUCUCCCUCCUAUGGAGAAGACUGCGGGUUCGAGUCCCGUACGGAACG [U7A A37U]: the yeast fitness stood at 0.696.

As for GUUCCGUUGGCGUACUGGUAACGCGUCUCCCUCCUAAGGAGAAGACUGCGGGUUCGAGUCCCGUACGGCACG [A15C A69C], the yeast fitness amounted to 0.672.

For GUUACGUUGGCGUAAUGGUAACGCGUCUCCCUCCUAAGGAGAAGACUGCGGGUUUGUGUCCCGGACGGAACG [C4A C55U A57U U64G], the yeast fitness is no more than 0.5.

Turning to GUUCCGUUGGCGUAAUGGUAACGCGUCUCCCUCCUAAGGAGAAGACUCUGGGUGCGAGUCCCGUAAGGAACG [G48C C49U U54G C66A], the yeast fitness turned out to be 0.624.

Turning to GUUCCGUUGGCGUCAUGGUAACGCGUUUCCCUCCUAAGGAGAAGAUUGCGGCUUCGAGUCCCGUACGGAACG [A14C C27U C46U G52C], the yeast fitness was no more than 0.5.

Turning to GUUCCGUUGGCGCAAUGGUAACGCGUUUCCCUCCUAAGGAGAAGACUGCGGGUUAGAGUCCCGUACGGUACG [U13C C27U C55A A69U], the yeast fitness is no more than 0.5.

For GUUCCGUUGGCGUAAUGGUAACGGGUCUACCUCCUAAGGAGAACACUGCGGGUUCGAGUCUCGUACGGAACG [C24G C29A G44C C61U], the yeast fitness was found to be 0.787.

Regarding GUUCCGUUGCCGUAAUGGUAACACGUCUCCCUCCAAAGGUGUAGACUGCGGGUUGGAGUCCCGUACGGAACG [G10C G23A U35A A40U A42U C55G], the yeast fitness was no more than 0.5.

As for GUUGCAUUGGCGUAAUGGUAACGCGUCUCCCUCCUAAGGAGAAGACUGCGGGUUCGAGUCCCGUACGGUACG [C4G G6A A69U], the yeast fitness was determined as 0.667.

For the variant GUUCCCUUGGCGUAAUGGUAACGCGUCUCCCUCCUAAGGAGAAGACUGCGCGUUCGAGUCCCGUACGGAACG [G6C G51C], the yeast fitness worked out at 0.596.

As to GUUCCGUUGGUGUAAUGGUAACGCGUCUCCCUCCUAAGGAGAAGACUGCGGGUUGGAGUCCCGUACGGCACG [C11U C55G A69C], the yeast fitness amounted to 0.509.

Turning to GUUCCGUUGGCGUAAUGGUAACACGUCUCGCUCCUAAGGAGAAGACUGCGGGUUCGAGUCCCGUACAGAACG [G23A C30G G67A], the yeast fitness is 0.726.

On to GUUCCGUUGGAGUAAUGGUAACGCGUCUCCAUCCUAAGGAGAACACUGCGGGUUCGAGUCCCGUUCGGAACG [C11A C31A G44C A65U], for which the yeast fitness is no more than 0.5.

As to GUUCCGUUGGCAUAAUGGUAACGUGUCUCCCUCCUAACGAGAAGACUGCGGGUUCGAGUCCGGUACGGAACG [G12A C24U G38C C62G], the yeast fitness is no more than 0.5.

In the case of GUUCCGUUGGCGUAAUGCUAACGCGUCUCCCUCCUAAGGAGAAGACUGCGGGUUCGAGUCCCGUCCGAAACG [G18C A65C G68A], the yeast fitness was no more than 0.5.

Regarding GUUCCGUUGGCGUAAUGGUAACGCGUCUUCGUCCUAAGGAGAACACUGCGGGUUCGAGUCCCGUACGGAACG [C29U C31G G44C], the yeast fitness is no more than 0.5.

With GUUCCGUUGGCGUCAUGGUAACGCGUAUCCAUCCUAAGGAGAAGACUGCGGGUUCGAGUCCCAUACGGAACG [A14C C27A C31A G63A], the yeast fitness is no more than 0.5.

GUUCCAUUGGGGUAAUGGUAAGGCGUCUCCCUCCUAAGGAGAAGACUGCGGGUACGAGUCCCGUACGGAACG [G6A C11G C22G U54A]: the yeast fitness is no more than 0.5.

As to GUUCCGUUGGCGUAAUGGUCAUGCGUCUGCCUCCUAAGGACAAGACUGGGGGAUCGAGUCCCGUACGGAACG [A20C C22U C29G G41C C49G U53A], the yeast fitness is no more than 0.5.

Consider GUUCCGUUCGCGUAAUGGCAACGCGUCUCCAUCCUAAGGAGAAGACUGCGGGUUCGACUCCCGUACGGAUCG [G9C U19C C31A G58C A70U], for which the yeast fitness was no more than 0.5.

For the variant GUUCCGGUGGCGUAAUGGUAACGCGUCUCCCUCCUAAGGAGAAGACUGCGGGUUCGAGUCCCGUACGGACCG [U7G A70C], the yeast fitness stood at 0.972.

Consider GUUCCGCUGGCGUAAUGGUAACGCGUCUCGCUCCUAAGAAUAAGACUGCGCAUUCGAGUCCCGUACGGAACG [U7C C30G G39A G41U G51C G52A], for which the yeast fitness is no more than 0.5.

In the case of GUUCGGUUGGCGUAAUGGUAACGCAUCUCCCUCGUAAGGAGUAGACUGCCGGUCCGAGUCCCGUACGGACCG [C5G G25A C34G A42U G50C U54C A70C], the yeast fitness was no more than 0.5.
